Activity calls are given as the source filed them. No cut-off for these calls is given here.
Experiments:
[1] = biological target: T1, C-C chemokine receptor type 2 (Homo sapiens, UniProt P41597); settings: HEK293
Target sequence in this assay (P41597 whole entry, looked up): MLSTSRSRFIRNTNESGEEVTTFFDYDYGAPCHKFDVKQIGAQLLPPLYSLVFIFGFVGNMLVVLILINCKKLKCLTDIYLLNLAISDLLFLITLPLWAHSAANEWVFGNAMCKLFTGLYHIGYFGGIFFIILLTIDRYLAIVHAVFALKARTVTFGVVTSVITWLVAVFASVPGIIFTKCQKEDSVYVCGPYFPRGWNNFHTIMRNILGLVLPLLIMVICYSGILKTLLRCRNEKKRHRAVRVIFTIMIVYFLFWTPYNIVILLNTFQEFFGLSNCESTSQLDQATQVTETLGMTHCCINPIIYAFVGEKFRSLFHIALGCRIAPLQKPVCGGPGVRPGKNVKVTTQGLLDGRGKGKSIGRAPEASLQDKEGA

[2] = test system: T2, C-C chemokine receptor type 2 (Homo sapiens), P41597 [E291Q]; settings: HEK293
T2 sequence (whole entry): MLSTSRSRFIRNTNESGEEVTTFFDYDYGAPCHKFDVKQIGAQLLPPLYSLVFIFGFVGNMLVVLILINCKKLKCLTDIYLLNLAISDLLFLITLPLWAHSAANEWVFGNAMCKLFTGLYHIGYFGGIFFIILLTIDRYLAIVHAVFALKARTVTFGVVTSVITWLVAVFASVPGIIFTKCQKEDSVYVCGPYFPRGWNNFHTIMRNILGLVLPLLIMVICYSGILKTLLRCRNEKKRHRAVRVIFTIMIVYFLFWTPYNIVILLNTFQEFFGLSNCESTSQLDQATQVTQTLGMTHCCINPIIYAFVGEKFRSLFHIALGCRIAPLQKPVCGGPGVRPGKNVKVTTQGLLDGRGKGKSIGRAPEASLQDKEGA

[3] = biological target: T1, C-C chemokine receptor type 2; settings: HEK293; remark: listed apart in the source
Target sequence in this assay (P41597 whole entry, looked up): as the sequence (P41597 whole entry, looked up) above

[4] = biological target: T1, C-C chemokine receptor type 2; test: Inhibition of chemotaxis by C-C chemokine receptor type 2 antagonist in human monocytes was measured in the presence 1 nM MCP-1; type: functional, cell-based
In short: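 Human monocyte chemotaxis driven by 1 nM MCP-1 as agonist. Antagonist added from a 10 mM DMSO stock, final 10 nM to 10 μM; vehicle control included. Values reported as pKb.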
Target sequence in this assay (P41597 whole entry, looked up): as the sequence (P41597 whole entry, looked up) above

[5] = biological target: C-C chemokine receptor type 2 (Homo sapiens, UniProt P41597, Q288A); test: Binding affinity of compound (10 uM) towards Q288A receptor variant (mutant CCR2 receptor) using radioligand [125I]MCP-1 in HEK 293 cells; type: cell-based, HEK293
C-C chemokine receptor type 2 (Homo sapiens, UniProt P41597, Q288A), sequence (P41597 whole entry Q288A): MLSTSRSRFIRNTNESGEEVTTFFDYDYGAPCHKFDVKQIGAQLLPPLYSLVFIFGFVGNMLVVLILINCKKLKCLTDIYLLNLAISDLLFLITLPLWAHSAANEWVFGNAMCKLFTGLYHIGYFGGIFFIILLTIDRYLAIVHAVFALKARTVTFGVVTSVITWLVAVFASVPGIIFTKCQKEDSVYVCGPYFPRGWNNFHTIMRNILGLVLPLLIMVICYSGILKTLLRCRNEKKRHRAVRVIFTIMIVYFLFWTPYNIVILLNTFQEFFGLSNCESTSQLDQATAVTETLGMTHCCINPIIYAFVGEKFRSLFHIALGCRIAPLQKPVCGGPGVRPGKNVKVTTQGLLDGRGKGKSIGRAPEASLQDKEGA

[6] = biological target: C-C chemokine receptor type 2 (Homo sapiens, UniProt P41597, T292A); test: Binding affinity of compound (10 uM) towards T292A receptor variant (mutant CCR2 receptor) using radioligand [125I]MCP-1 in HEK 293 cells; type: cell-based, HEK293
C-C chemokine receptor type 2 (Homo sapiens, UniProt P41597, T292A), sequence (P41597 whole entry T292A): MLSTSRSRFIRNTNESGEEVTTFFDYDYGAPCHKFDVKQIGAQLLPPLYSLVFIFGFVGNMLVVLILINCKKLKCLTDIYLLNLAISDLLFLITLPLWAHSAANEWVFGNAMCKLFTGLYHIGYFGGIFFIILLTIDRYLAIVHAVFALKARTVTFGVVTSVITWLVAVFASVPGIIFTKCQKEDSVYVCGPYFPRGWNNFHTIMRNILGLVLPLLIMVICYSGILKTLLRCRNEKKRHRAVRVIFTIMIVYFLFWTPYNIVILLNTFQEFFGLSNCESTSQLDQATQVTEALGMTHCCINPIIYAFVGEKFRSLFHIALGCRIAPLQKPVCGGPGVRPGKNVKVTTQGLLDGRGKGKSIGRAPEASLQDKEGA

[7] = biological target: C-C chemokine receptor type 2 (Homo sapiens, UniProt P41597, H121F); test: Binding affinity of compound (10 uM) towards H121F receptor variant (mutant CCR2 receptor) using radioligand [125I]MCP-1 in HEK 293 cells; type: cell-based, HEK293
C-C chemokine receptor type 2 (Homo sapiens, UniProt P41597, H121F), sequence (P41597 whole entry H121F): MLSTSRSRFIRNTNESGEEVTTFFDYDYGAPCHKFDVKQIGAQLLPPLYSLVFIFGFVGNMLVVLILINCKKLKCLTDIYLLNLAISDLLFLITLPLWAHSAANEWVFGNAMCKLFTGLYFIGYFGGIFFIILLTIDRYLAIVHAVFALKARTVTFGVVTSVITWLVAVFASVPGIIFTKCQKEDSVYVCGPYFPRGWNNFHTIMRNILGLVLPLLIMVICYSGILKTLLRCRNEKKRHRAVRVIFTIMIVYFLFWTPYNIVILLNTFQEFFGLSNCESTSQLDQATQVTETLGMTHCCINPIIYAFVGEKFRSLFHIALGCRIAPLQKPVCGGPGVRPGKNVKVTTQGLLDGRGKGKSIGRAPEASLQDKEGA

[8] = biological target: T1, C-C chemokine receptor type 2; test: Binding displacement of [125I]MCP-1 (0.14 nM) was measured on CHO cell membranes expressing human CCR2 (C-C chemokine receptor type 2)
Target sequence in this assay (P41597 whole entry): as the sequence (P41597 whole entry, looked up) above

[9] = biological target: C-C chemokine receptor type 2 (Homo sapiens, UniProt P41597, D284A); test: Binding affinity of compound (10 uM) towards D284A receptor variant (mutant CCR2 receptor) using radioligand [125I]MCP-1 in HEK 293 cells; type: cell-based, HEK293
C-C chemokine receptor type 2 (Homo sapiens, UniProt P41597, D284A), sequence (P41597 whole entry D284A): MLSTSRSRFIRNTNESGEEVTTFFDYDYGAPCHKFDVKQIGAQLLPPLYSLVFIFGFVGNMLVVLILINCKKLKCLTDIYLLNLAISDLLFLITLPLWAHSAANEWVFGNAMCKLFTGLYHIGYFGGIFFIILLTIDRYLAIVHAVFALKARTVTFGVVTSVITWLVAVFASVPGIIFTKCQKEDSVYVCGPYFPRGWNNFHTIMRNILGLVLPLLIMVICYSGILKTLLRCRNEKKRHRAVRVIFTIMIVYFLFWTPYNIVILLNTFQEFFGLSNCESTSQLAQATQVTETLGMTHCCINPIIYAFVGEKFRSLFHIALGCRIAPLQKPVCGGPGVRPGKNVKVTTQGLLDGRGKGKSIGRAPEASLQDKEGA

[10] = biological target: T1, C-C chemokine receptor type 2; test: Binding affinity of compound (10 uM) towards WT receptor variant (mutant C-C chemokine receptor type 2) using radioligand [125I]MCP-1 in HEK 293 cells; type: cell-based; settings: hek293
Target sequence in this assay (P41597 whole entry, looked up, stated change not applied): as the sequence (P41597 whole entry, looked up) above

[11] = biological target: C-C chemokine receptor type 2 (Homo sapiens, UniProt P41597, H121A/T292A); test: Binding affinity of compound (10 uM) towards H121A/T292A receptor variant (double mutant CCR2 receptor) using radioligand [125I]MCP-1 in HEK 293 cells; type: cell-based, HEK293
C-C chemokine receptor type 2 (Homo sapiens, UniProt P41597, H121A/T292A), sequence (P41597 whole entry H121A/T292A): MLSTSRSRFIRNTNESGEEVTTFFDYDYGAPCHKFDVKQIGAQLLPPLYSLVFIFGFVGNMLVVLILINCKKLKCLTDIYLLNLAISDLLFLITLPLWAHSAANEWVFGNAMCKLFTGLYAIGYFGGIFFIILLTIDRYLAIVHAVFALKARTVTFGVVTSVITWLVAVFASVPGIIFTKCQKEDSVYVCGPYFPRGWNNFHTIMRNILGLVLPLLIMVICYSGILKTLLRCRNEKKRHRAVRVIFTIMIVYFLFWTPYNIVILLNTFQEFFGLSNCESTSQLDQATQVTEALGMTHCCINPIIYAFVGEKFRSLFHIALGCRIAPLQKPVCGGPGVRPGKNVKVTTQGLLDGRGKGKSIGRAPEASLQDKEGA
In short: (§1)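 Wild-type or point-mutant CCR2 cDNA in pcDNA3.1 transiently transfected into HEK-293T cells at 50–80% confluence, with a co-transfected human G-protein plasmid cocktail. Membranes harvested 48 h later by sonication and differential centrifugation.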

[12] = biological target: C-C chemokine receptor type 2 (Homo sapiens, UniProt P41597, Y49F); test: Binding affinity of compound (10 uM) towards Y49F receptor variant (mutant CCR2 receptor) using radioligand [125I]MCP-1 in HEK 293 cells; type: cell-based, HEK293
C-C chemokine receptor type 2 (Homo sapiens, UniProt P41597, Y49F), sequence (P41597 whole entry Y49F): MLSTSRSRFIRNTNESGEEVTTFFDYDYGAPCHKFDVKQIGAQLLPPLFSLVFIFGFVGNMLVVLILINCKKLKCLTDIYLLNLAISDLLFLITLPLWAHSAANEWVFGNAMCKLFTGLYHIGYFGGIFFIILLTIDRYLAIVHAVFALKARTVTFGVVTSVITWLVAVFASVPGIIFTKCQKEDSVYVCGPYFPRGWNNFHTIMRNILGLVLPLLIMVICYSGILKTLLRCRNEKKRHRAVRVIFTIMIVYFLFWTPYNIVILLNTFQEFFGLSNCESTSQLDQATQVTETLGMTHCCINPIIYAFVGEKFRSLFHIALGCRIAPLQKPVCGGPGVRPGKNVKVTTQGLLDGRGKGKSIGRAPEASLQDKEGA

[13] = biological target: T1, C-C chemokine receptor type 2; test: Binding affinity of compound (10 uM) towards Y210A-292A receptor variant (double mutant CCR2 receptor) using radioligand [125I]MCP-1 in HEK 293 cells; Inactive; type: cell-based; settings: HEK293
In short: as §1
Target sequence in this assay (P41597 whole entry, looked up): as the sequence (P41597 whole entry, looked up) above

[14] = biological target: C-C chemokine receptor type 2 (Homo sapiens, UniProt P41597, T290A); test: Binding affinity of compound (10 uM) towards T290A receptor variant (mutant CCR2 receptor) using radioligand [125I]MCP-1 in HEK 293 cells; type: cell-based, HEK293
C-C chemokine receptor type 2 (Homo sapiens, UniProt P41597, T290A), sequence (P41597 whole entry T290A): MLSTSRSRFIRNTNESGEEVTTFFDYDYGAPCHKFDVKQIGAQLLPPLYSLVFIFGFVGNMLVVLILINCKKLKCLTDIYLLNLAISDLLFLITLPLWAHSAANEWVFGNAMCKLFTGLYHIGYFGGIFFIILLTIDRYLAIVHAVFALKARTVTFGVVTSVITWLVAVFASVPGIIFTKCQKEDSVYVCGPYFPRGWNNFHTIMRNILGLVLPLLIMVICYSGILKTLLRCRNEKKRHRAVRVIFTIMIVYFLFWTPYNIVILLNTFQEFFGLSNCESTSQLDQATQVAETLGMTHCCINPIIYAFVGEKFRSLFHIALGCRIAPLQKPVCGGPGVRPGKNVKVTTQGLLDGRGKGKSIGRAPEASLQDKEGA
In short: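 HEK 293 cells transiently transfected with point-mutated human CCR2 (lipofectAMINE Plus, with a human G-protein plasmid cocktail). Membranes were harvested 48 h later in HEPES pH 7/sucrose/EDTA with protease inhibitors.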

[15] = biological target: C-C chemokine receptor type 2 (Homo sapiens, UniProt P41597, E291Q); test: Binding affinity of compound (10 uM) towards E291Q receptor variant (mutant CCR2 receptor) using radioligand [125I]MCP-1 in HEK 293 cells; type: cell-based, HEK293
In short: as §1

[16] = biological target: C-C chemokine receptor type 2 (Homo sapiens, UniProt P41597, H121A); test: Binding affinity of compound (10 uM) towards H121A receptor variant (mutant CCR2 receptor) using radioligand [125I]MCP-1 in HEK 293 cells; type: cell-based, HEK293
C-C chemokine receptor type 2 (Homo sapiens, UniProt P41597, H121A), sequence (P41597 whole entry H121A): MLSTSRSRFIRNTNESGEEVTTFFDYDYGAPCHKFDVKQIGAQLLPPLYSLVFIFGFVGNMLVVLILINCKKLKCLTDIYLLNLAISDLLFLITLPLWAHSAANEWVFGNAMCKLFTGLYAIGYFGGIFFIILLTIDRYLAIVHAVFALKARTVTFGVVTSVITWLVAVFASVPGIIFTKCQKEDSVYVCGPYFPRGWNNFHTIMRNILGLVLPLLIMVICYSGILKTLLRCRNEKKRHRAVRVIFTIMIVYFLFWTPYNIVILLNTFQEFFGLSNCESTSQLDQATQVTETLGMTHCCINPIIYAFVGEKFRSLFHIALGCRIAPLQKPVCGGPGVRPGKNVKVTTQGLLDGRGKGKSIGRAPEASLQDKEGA

[17] = biological target: T1, C-C chemokine receptor type 2; test: Binding affinity of compound (10 uM) towards […] receptor variant (mutant CCR2 receptor) using radioligand [125I]MCP-1 in HEK 293 cells; type: cell-based, HEK293
In short: as §1
Target sequence in this assay (P41597 whole entry, looked up, stated change not applied): as the sequence (P41597 whole entry, looked up) above

[18] = test system: T2, C-C chemokine receptor type 2 (Homo sapiens), P41597 [E291Q]; test: Binding affinity of compound (10 uM) towards E291Q receptor variant (mutant CCR2 receptor) using radioligand [125I]MCP-1 in HEK 293 cells; Inactive; type: cell-based; settings: HEK293
In short: as §1

[19] = biological target: T1, C-C chemokine receptor type 2; test: Inhibitory activity against C-C chemokine receptor type 2 (antagonist activity); type: functional
Target sequence in this assay (P41597 whole entry): as the sequence (P41597 whole entry, looked up) above

Row | SMILES | Log Ki [1] | Log Ki [2] | Log Ki [3] | pKb [4] | Ki [5] | Ki [6] | Ki [7] | Ki [8] | Ki [9] | Log Ki [10] | Ki [11] | Ki [12] | Log Ki [13] | Ki [14] | Ki [15] | Ki [16] | Ki [17] | Log Ki [18] | IC50 [19]
1 | Cc1ccc2c(c1)C1(CCN(CCc3nc(-c4ccccc4)oc3C)CC1)OC(=O)N2 | inactive | inactive | inactive | 7.57 |  |  |  |  |  |  |  |  |  |  |  |  |  |  | 
2 | Cc1ccc(-c2ccc3c(c2)C=C(C(=O)Nc2ccc(CN(C)C4CCOCC4)cc2)CCC3)cc1 |  |  |  | 8.63 | 229 nM | 759 nM | 24 nM | 28.8 nM | 589 nM | -7.16 | 4790 nM | 151 nM | inactive | 105 nM | 2040 nM | 302 nM | 2570 nM |  | 
3 | O=C(/C=C/c1ccc(Cl)c(Cl)c1)NCCCCCN1CCC(c2c[nH]c3ccc(O)cc23)CC1 |  |  |  | 7.71 | 170 nM | 724 nM | 166 nM |  | 229 nM | -7 | 2090 nM | 16.6 nM |  | 129 nM |  | 2510 nM | 562 nM | inactive | 
4 | Cc1ccc(CN2CC[C@@H](NC(=O)CNC(=O)c3cccc(C(F)(F)F)c3)C2)c(C)c1 |  |  |  | 6.4 | 316 nM | 7760 nM | 661 nM | 288 nM | 724 nM | -6.47 |  | 316 nM | inactive |  |  | 2570 nM | 1820 nM | inactive | 54 nM
5 | Cc1ccc(-c2ccc3c(c2)C=C(C(=O)Nc2ccc(C[N+](C)(C)C4CCOCC4)cc2)CCC3)cc1.[Cl-] |  |  |  | 9.53 | 9.77 nM | 28.8 nM | 2.63 nM | 4.17 nM | 12.6 nM | -8.16 | 182 nM | 27.5 nM |  | 21.4 nM | 148 nM | 17.8 nM | 105 nM |  | 
